NPY Y2 blocker = NPY-Y2 receptor antagonists, primary screen, cell-based | Neuropeptide Y receptor type 2 (Homo sapiens), P49146 | NPY-Y2 expressing cells, antagonist mode | inhibition, % at 2.7 µM | 0.99% of 140,000 active; in the data active = inhibition above about 17%
Target sequence (P49146 whole entry, looked up): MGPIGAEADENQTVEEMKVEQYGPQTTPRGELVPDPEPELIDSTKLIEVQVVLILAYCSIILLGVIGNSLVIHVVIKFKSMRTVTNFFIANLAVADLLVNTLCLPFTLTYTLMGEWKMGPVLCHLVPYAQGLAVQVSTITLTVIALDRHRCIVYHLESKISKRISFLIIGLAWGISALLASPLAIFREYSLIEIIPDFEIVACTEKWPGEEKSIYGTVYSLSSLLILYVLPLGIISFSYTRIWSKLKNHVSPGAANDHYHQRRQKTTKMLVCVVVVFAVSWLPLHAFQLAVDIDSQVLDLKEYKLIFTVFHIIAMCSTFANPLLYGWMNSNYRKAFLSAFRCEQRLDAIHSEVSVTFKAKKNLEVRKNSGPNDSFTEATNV
NPY-Y1 PAM-ag = NPY-Y1 receptor potentiators or agonists, primary screen, cell-based | activation, % at 3.6 µM | AID 1304, 2008 | NPY-Y1 expressing cells, potentiator/agonist activation | Neuropeptide Y receptor type 1 (Homo sapiens), P25929 | 0.37% of 220,000 active; in the data active = activation above about 33%, passing the limit was not always enough;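 note: cells stimulated with NPY at EC10 then isoproterenol at EC100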
Target sequence (P25929 whole entry, looked up): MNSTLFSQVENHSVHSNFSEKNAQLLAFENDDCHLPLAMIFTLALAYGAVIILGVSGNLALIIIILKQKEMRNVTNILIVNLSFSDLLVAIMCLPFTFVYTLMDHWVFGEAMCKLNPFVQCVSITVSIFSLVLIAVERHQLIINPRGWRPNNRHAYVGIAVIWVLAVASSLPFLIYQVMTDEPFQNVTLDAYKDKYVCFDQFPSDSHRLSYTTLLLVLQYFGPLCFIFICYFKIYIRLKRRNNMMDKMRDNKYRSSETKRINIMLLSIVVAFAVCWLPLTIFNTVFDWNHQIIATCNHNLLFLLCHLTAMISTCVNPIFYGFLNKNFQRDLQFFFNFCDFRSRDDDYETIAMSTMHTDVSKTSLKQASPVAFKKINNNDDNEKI
Ins promoter up = insulin promoter activators in MIN6 cells, imaging, high-content screening, mouse beta cells; 0.3% of 190,000 active; AID 1625, 2009; MIN6 insulin promoter-GFP reporter; hits give high values; z-score at 5 µM;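 active = z-score above 3 at 5 µM with at least 500 cells counted in the well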
NPY2 pot ag = NPY-Y2 potentiators or agonists, primary screen, cell-based; Neuropeptide Y receptor type 2 (Homo sapiens), P49146; cells expressing NPY-Y2, potentiator/agonist read-out; activation, % at 3.6 µM; 0.45% of 220,000 active; in the data active = activation above about 27%;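 note: cells stimulated with NPY near EC25 plus isoproterenol at EC100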
NPY-Y1 antag = NPY-Y1 receptor antagonists, primary screen, cell-based. Neuropeptide Y receptor type 1 (Homo sapiens), P25929. HEK293-CNG Y1 cells, membrane potential fluorescence; NPY at EC95, then isoproterenol. inhibition, % at 3.6 µM. 1% of 200,000 active;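 active = inhibition above the campaign mean inhibition of all tested compounds plus 3 SD, cut at about 20% in these data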
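Benchmarks – high control isoproterenol alone, low control NPY with isoproterenol · Material – HEK293 Y1/CNG channel cell line · Times – dye 3 h, compound 60 min room temperature, stimulation 45 min · Probe or stimulus – NPY (25 nM), isoproterenol (1 µM), Ro 20-1724 (25 µM) · Evaluation – % inhibition of NPY effect · Signal – fluorescence, membrane potential probe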
INS promoter inh = inhibitors of insulin promoter-driven GFP, primary screen, imaging, TRM-6 cells, eGFP reporter, cell count; reporter expression induced with tamoxifen; inhibition, % at 2 µM; 0.9% of 130,000 active;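 active = inhibition above the mean plus 3 SD, with well images judged a real hit on visual review, cut at about 60% in these data, passing the limit was not always enough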
NPY-Y1 pot conf = NPY-Y1 potentiators or agonists, confirmation, cell-based; shares compounds with NPY-Y1 PAM-ag; cell-based NPY-Y1 potentiator/agonist assay; activation, % at 3.6 µM; 20% of 280 active; in the data active = activation above about 45%;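 note: cells challenged with NPY at its EC10 plus isoproterenol stimulus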
NPY-Y2 counter = NPY-Y2 potentiators or agonists, counter-screen for NPY-Y1 potentiator project, cell-based, fluorescence | shares compounds with NPY-Y1 PAM-ag | HEK293-CNG cells, membrane-potential fluorescence (FLIPR), 1536-well | activation, % at 3.6 µM | 20% of 280 active | AID 1649, 2009; in the data active = activation above about 33%
NPY-Y1 ag = NPY-Y1 direct agonists without NPY, confirmation, counter-screen for NPY-Y1 potentiator project, cell-based, fluorescence; shares compounds with NPY-Y1 PAM-ag; HEK293 Y1-CNGC, membrane potential fluorescence, agonist mode; activation, % at 3.6 µM; 50% of 280 active;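 active = percent activation above the mean of DMSO-only control wells plus 3 SD of those wells, cut at about 18% in these data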;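 note: cells challenged with isoproterenol plus Ro 20-1724 with no NPY in test wells; Y1 agonism lowers isoproterenol-driven cAMP and reduces probe fluorescence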
NPY-Y2 ag = NPY-Y2 direct agonists without NPY, counter-screen for NPY-Y1 potentiator project, cell-based, fluorescence | shares compounds with NPY-Y1 PAM-ag | HEK293 Y2-CNGC, membrane potential fluorescence, agonist mode | activation, % at 3.6 µM | 67% of 280 active | AID 1698, 2009;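 active = activation above the solvent-only control wells' mean plus 3 SD, cut at about 11% in these data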;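 note: agonism lowers cAMP so well fluorescence drops in active wells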
CNGC inh 2 = CNGC cAMP sensor activity inhibitors, counter-screen for NPY-Y1 potentiator/agonist project, cell-based, HEK293-CNG parental, membrane potential fluorescence, Y1 set. shares compounds with NPY-Y1 PAM-ag. isoproterenol cAMP. inhibition, % at 3.6 µM. 42% of 280 active. AID 1704, 2009;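 active = inhibition above the mean of stimulated solvent-only control wells plus 3 SD, cut at about 22% in these data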
Large screens that a line does not name were inactive (follow-up assays come after a bar, where shown). Compounds with a hit are over-represented: about 2.5% of the library has one in this group of screens.

N#Cc1ccc(NC(=O)Nc2ccc(Cl)cc2)cc1	NPY-Y1 PAM-ag 49 (no result: INS promoter inh) | NPY-Y1 pot conf inactive | NPY-Y2 counter inactive | NPY-Y1 ag 23 | NPY-Y2 ag 28 | CNGC inh 2 32
Cn1c2ccccc2c(=O)c2c(=O)n(Cc3ccco3)c(-c3ccc(Cl)cc3Cl)nc21	none (no result: NPY Y2 blocker, NPY-Y1 antag, INS promoter inh)
COc1cc(/C=N/NC(=O)c2cccs2)ccc1OCc1ccccc1	none
O=C(CN1c2ccccc2Sc2ccccc21)NNC(=S)Nc1ccc(Cl)cc1Cl	NPY-Y1 PAM-ag 68 (no result: Ins promoter up) | NPY-Y1 pot conf inactive | NPY-Y2 counter 37 | NPY-Y1 ag inactive | NPY-Y2 ag 46 | CNGC inh 2 27
Cc1ccn2c(Nc3ccccc3C)c(-c3ccncc3)nc2c1	NPY-Y1 PAM-ag 41 | NPY-Y1 pot conf 59 | NPY-Y2 counter 50 | NPY-Y1 ag 36 | NPY-Y2 ag 50 | CNGC inh 2 27
O=C(COc1ccc(Cl)cc1)Nc1ccc(Cc2ccncc2)cc1	NPY-Y1 PAM-ag 62 | NPY-Y1 pot conf inactive | NPY-Y2 counter inactive | NPY-Y1 ag inactive | NPY-Y2 ag inactive | CNGC inh 2 inactive
CC(C)(C)NC(=O)C(c1ccc(O)cc1)N(Cc1ccco1)C(=O)Cn1nnc(-c2cccs2)n1 (configuration not stated)	none (no result: Ins promoter up)
Cc1noc(-c2ccc(C(F)(F)F)cc2)c1NC(=O)Nc1ccc(Cl)cc1	NPY-Y1 PAM-ag 63 (no result: NPY Y2 blocker, Ins promoter up, NPY-Y1 antag, INS promoter inh) | NPY-Y1 pot conf 53 | NPY-Y2 counter inactive | NPY-Y1 ag 53 | NPY-Y2 ag 25 | CNGC inh 2 37
CCCn1c(=O)c2ccccc2n2c(SCc3cc(=O)oc4ccc5ccccc5c34)nnc12	none
O=C(c1ccccc1)N1CCN(c2n[nH]c(=O)[nH]c2=O)CC1	NPY-Y1 PAM-ag 45 (no result: NPY Y2 blocker, INS promoter inh) | NPY-Y1 pot conf inactive | NPY-Y2 counter inactive | NPY-Y1 ag inactive | NPY-Y2 ag inactive | CNGC inh 2 inactive
CNC(=O)N(C1=NCC(C)(C)S1)c1ccc(F)c(Cl)c1	none (no result: INS promoter inh)
COc1cccc(N2C(C(C)=O)=NN(c3ccccc3)C2c2ccc(N3CCOCC3)cc2)c1 (configuration not stated)	INS promoter inh inconclusive
CC(C)N=c1scc(-c2cccs2)n1/N=C/c1ccc(O)c(O)c1O	NPY-Y1 PAM-ag 52 | NPY-Y1 pot conf 51 | NPY-Y2 counter 39 | NPY-Y1 ag 53 | NPY-Y2 ag 26 | CNGC inh 2 inactive
COc1cc(=O)n(C)c2ccccc12	NPY-Y1 PAM-ag 50 | NPY-Y1 pot conf inactive | NPY-Y2 counter inactive | NPY-Y1 ag inactive | NPY-Y2 ag inactive | CNGC inh 2 inactive
CS(=O)(=O)N(CCc1ccccc1)CC(=O)N1CCN(Cc2ccc3c(c2)OCO3)CC1	none
CCCCc1nc2ccccc2c(NC(=O)CNC(C)(C)C)c1CCC	none (no result: INS promoter inh)
COC(=O)c1ccc(C)c(NC(=O)CCc2ccc(OC)cc2)c1	NPY-Y1 PAM-ag 105 | NPY-Y1 pot conf inactive | NPY-Y2 counter inactive | NPY-Y1 ag inactive | NPY-Y2 ag inactive | CNGC inh 2 inactive
Cc1ccc(C(=O)NC(N2CCCC2)C(Cl)(Cl)Cl)cc1 (configuration not stated)	none (no result: INS promoter inh)
COc1cccc(NCc2cc3c(C(C)(C)C)nn(-c4ccccc4)c3[nH]c2=O)c1	none (no result: INS promoter inh)
COc1ccccc1NC(=O)Nc1ccc(-n2ccc(C(F)(F)F)n2)cc1	NPY-Y1 PAM-ag 55 (no result: NPY Y2 blocker, NPY-Y1 antag, INS promoter inh) | NPY-Y1 pot conf 65 | NPY-Y2 counter 49 | NPY-Y1 ag 55 | NPY-Y2 ag 38 | CNGC inh 2 36
CCOC(=O)Cn1c(=O)oc2cc(S(=O)(=O)NCc3cccs3)ccc21	NPY-Y1 PAM-ag 33 (no result: INS promoter inh) | NPY-Y1 pot conf 48 | NPY-Y2 counter inactive | NPY-Y1 ag 46 | NPY-Y2 ag 29 | CNGC inh 2 61
O=C(Cn1ccc(C(F)(F)F)n1)N=Nc1c(O)[nH]c2ccc(Br)cc12	none (no result: NPY Y2 blocker, Ins promoter up, INS promoter inh)
N#Cc1c(-c2ccccc2)c(-c2ccccc2)nn(CC(=O)NNC(=O)Nc2ccc(Cl)c(Cl)c2)c1=O	NPY-Y1 PAM-ag 38 | NPY-Y1 pot conf inactive | NPY-Y2 counter inactive | NPY-Y1 ag 34 | NPY-Y2 ag 32 | CNGC inh 2 32
Nc1cc(N)cc(C(=O)OCC(=O)Nc2cc(S(=O)(=O)N3CCCCC3)ccc2Cl)c1	none (no result: NPY Y2 blocker)
COC(=O)CNC(=O)CN1C(=O)N(c2cccc(Cl)c2)C(N(O)C(=O)Nc2cccc(Cl)c2)C1(C)C (configuration not stated)	NPY-Y1 PAM-ag 49 | NPY-Y1 pot conf 46 | NPY-Y2 counter inactive | NPY-Y1 ag 32 | NPY-Y2 ag 31 | CNGC inh 2 32
CCn1ncc(Br)c1C(=O)Nc1ccc(F)c([N+](=O)[O-])c1	NPY-Y1 PAM-ag 45 | NPY-Y1 pot conf inactive | NPY-Y2 counter 39 | NPY-Y1 ag 40 | NPY-Y2 ag 27 | CNGC inh 2 36
COc1ccc2c(OC)cc(=O)n(C)c2c1	none
COc1cc(C(C)=O)ccc1COc1ccc(C(=O)O)cc1OC	none (no result: NPY Y2 blocker, NPY-Y1 antag, INS promoter inh)
Oc1ccccc1-c1nc2c3ccccc3c3ccccc3c2[nH]1	NPY-Y1 PAM-ag 50 (no result: NPY Y2 blocker, NPY-Y1 antag, INS promoter inh) | NPY-Y1 pot conf inactive | NPY-Y2 counter inactive | NPY-Y1 ag 37 | NPY-Y2 ag 34 | CNGC inh 2 39
[O-]/C(=C(\C(=S)Nc1ccc(SC(F)F)cc1)[n+]1ccccc1)c1ccc(Cl)cc1Cl	NPY-Y1 PAM-ag 37 (no result: NPY Y2 blocker) | NPY-Y1 pot conf 48 | NPY-Y2 counter inactive | NPY-Y1 ag 36 | NPY-Y2 ag 31 | CNGC inh 2 47
O=C(Nc1ccc2c(c1)OCO2)N1CCC(CO)(CC2CCCCO2)CC1 (configuration not stated)	none (no result: NPY Y2 blocker, INS promoter inh)
